Measured values reported in ChEMBL document CHEMBL1671657, “MurF inhibitors with antibacterial activity: effect on muropeptide levels” (Antimicrob Agents Chemother, 2009).
Values after ≈ are worked out from the molar mass of the structure shown. Active and inactive are the calls of the source. The rule behind the calls is not given here. Bridge positions count the residues as written; N and C are the ends. Square brackets hold non-standard residues; d marks the D form. Peptide text beside a SMILES is read from it. Dab = NCC[C@H](N)C(=O)O

What was measured:
Escherichia coli [1] = experiment: Antimicrobial activity against Escherichia coli OC9040 by broth microdilution method; assay type: functional
Summary of the method: (§1)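 MICs by CLSI broth microdilution. Where polymyxin B nonapeptide was included, it was present at 2 μg/ml alongside the test compound.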

Escherichia coli [2] = experiment: Antimicrobial activity against LPS-deffective Escherichia coli OC2530 by broth microdilution method; assay type: functional; summary of the method: as §1
Enterococcus faecalis = experiment: Antimicrobial activity against Enterococcus faecalis ATCC 29212 by broth microdilution method; assay type: functional; summary of the method: as §1
Enterococcus faecium = experiment: Antimicrobial activity against Enterococcus faecium OC3312 by broth microdilution method; assay type: functional; summary of the method: as §1
Escherichia coli [3] = experiment: Antimicrobial activity against Escherichia coli OC2605 by broth microdilution method; assay type: functional
Summary of the method: (§2)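 CLSI broth microdilution MIC; strains from the sponsor's in-house collection.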

Staphylococcus aureus [4] = experiment: Antimicrobial activity against methicillin-resistant Staphylococcus aureus OC3726 by broth microdilution method; assay type: functional; summary of the method: as §2
Escherichia coli [5] = experiment: Antimicrobial activity against Escherichia coli ATCC 25922 by broth microdilution method; assay type: functional; summary of the method: as §1
Staphylococcus aureus [6] = experiment: Antimicrobial activity against methicillin-resistant Staphylococcus aureus OC2878 by broth microdilution method; assay type: functional; summary of the method: as §2
Staphylococcus aureus [7] = experiment: Antimicrobial activity against Staphylococcus aureus ATCC 29213 by broth microdilution method; assay type: functional; summary of the method: as §1
Staphylococcus aureus [8] = experiment: Antimicrobial activity against Staphylococcus aureus OC4172 by broth microdilution method; assay type: functional; summary of the method: as §1
Staphylococcus aureus [9] = experiment: Inhibition of Staphylococcus aureus ATCC 29213 MurF assessed as UDP-MurNAc-pentapeptide product level at 2 times MIC by HPLC (reference value: 1 mAU)
Summary of the method: (§3)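 After 30 min, muropeptides were extracted and quantified by HPLC peak area, normalized to the control. The HPLC detection limit was 12 mAU. Results are representative of two independent experiments.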

Escherichia coli [10] = experiment: Inhibition of LPS-deficient Escherichia coli OC2530 MurF harboring pASK plasmid assessed as UDP-MurNAc-pentapeptide product level at 2 times MIC by HPLC (Rvb =880 +/- 17 mAU)
Summary of the method: (§4)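 Compound added at 2× MIC from 500× stock (DMSO control). After 30 min, muropeptides extracted and quantified by HPLC peak area (mAU); representative of two independent experiments.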

Escherichia coli [11] = experiment: Antimicrobial activity against LPS-deffective Escherichia coli OC2530 harboring pASK plasmid by broth microdilution method in presence of chloramphenicol; assay type: functional
Summary of the method: (§5)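 CLSI broth microdilution MIC for OC2530 carrying plasmid (empty pASK or pMurF). Medium contained chloramphenicol 3 μg/ml to keep the plasmid and AHT 100 ng/ml to induce MurF expression.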

Staphylococcus aureus [12] = experiment: Bacteriostatic activity against Staphylococcus aureus ATCC 29213 at 2 times MIC; assay type: functional, organism-based
Escherichia coli [13] = experiment: Antimicrobial activity against LPS-deffective Escherichia coli OC2530 assessed as cell aggregation at 0.5 times MIC by light microscopy relative to untreated control; assay type: functional, organism-based
Summary of the method: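 Cells were fixed on a glass slide under a coverslip and viewed by light microscopy at ×100/×1.25 oil immersion. Representative images were taken.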

Escherichia coli [14] = experiment: Inhibition of LPS-deficient Escherichia coli OC2530 MurF harboring pASK plasmid assessed as UDP-MurNAc-tripeptide substrate level at 2 times MIC by HPLC (reference value: 63 +/- 4 mAU); summary of the method: as §4
Escherichia coli [15] = experiment: Inhibition of LPS-deficient Escherichia coli OC2530 MurF harboring pMurF plasmid assessed as UDP-MurNAc-pentapeptide product level at 2 times MIC by HPLC (reference value: 2674 +/- 696 mAU); summary of the method: as §4
Escherichia coli [16] = experiment: Inhibition of LPS-deficient Escherichia coli OC2530 MurF assessed as UDP-MurNAc-pentapeptide product level at 2 times MIC by HPLC (reference value: 1 mAU)
Escherichia coli [17] = experiment: Inhibition of LPS-deficient Escherichia coli OC2530 MurF assessed as UDP-MurNAc-tripeptide substrate level at 2 times MIC by HPLC (reference value: 1 mAU)
Escherichia coli [18] = experiment: Inhibition of LPS-deficient Escherichia coli OC2530 MurF harboring pMurF plasmid assessed as UDP-MurNAc-tripeptide substrate level at 2 times MIC by HPLC (reference value: 220 +/- 65 mAU); summary of the method: as §4
Escherichia coli [19] = experiment: Bactericidal activity against LPS-deffective Escherichia coli OC2530 at 2 times MIC by CFU quantitation
Escherichia coli [20] = experiment: Antimicrobial activity against LPS-deffective Escherichia coli OC2530 harboring pMurF plasmid by broth microdilution method in presence of chloramphenicol; assay type: functional; summary of the method: as §5
Staphylococcus aureus [21] = experiment: Inhibition of Staphylococcus aureus ATCC 29213 MurF assessed as UDP-MurNAc-tripeptide substrate level at 2 times MIC by HPLC (reference value: 1 mAU); summary of the method: as §3

| SMILES | MIC (Escherichia coli [1]) [µg/mL] | MIC (Escherichia coli [2]) [µg/mL] | MIC (Enterococcus faecalis) [µg/mL] | MIC (Enterococcus faecium) [µg/mL] | MIC (Escherichia coli [3]) [µg/mL] | MIC (Staphylococcus aureus [4]) [µg/mL] | MIC (Escherichia coli [5]) [µg/mL] | MIC (Staphylococcus aureus [6]) [µg/mL] | MIC (Staphylococcus aureus [7]) [µg/mL] | MIC (Staphylococcus aureus [8]) [µg/mL] | other results |
| --- | --- | --- | --- | --- | --- | --- | --- | --- | --- | --- | --- |
| CC(C)C[C@@H]1NC(=O)[C@@H](Cc2ccccc2)NC(=O)[C@H](CCN)NC(=O)[C@@H](NC(=O)[C@H](CCN)NC(=O)[C@@H](N)[C@@H](C)O)CCNC(=O)[C@H]([C@@H](C)O)NC(=O)[C@H](CCN)NC(=O)[C@H](CCN)NC1=O [POLYMYXIN B NONAPEPTIDE] (H-T[Dab][Dab][Dab][dF]L[Dab][Dab]T; lactam 3-C) | 64 (≈ 66.4 µM) | 16 (≈ 16.6 µM) | > 64 | > 64 | 32 (≈ 33.2 µM) | > 64 | 64 (≈ 66.4 µM) | > 64 | > 64 | > 64 |  |
| N[C@@H]1CONC1=O [CYCLOSERINE] | 32 (≈ 313 µM) | 64 (≈ 627 µM) | 128 (≈ 1250 µM) | 64 (≈ 627 µM) | 16 (≈ 157 µM) | 32 (≈ 313 µM) | 32 (≈ 313 µM) | 64 (≈ 627 µM) | 32 (≈ 313 µM) | 32 (≈ 313 µM) | Activity (fold of control) (Staphylococcus aureus [9]): 0.33; Activity (Escherichia coli [10]): 146 mAU; MIC (Escherichia coli [11]): 64 µg/mL; Activity (Staphylococcus aureus [12]): Active; Activity (Escherichia coli [13]): Active; Activity (Escherichia coli [14]): 2260 mAU; Activity (Escherichia coli [15]): 181 mAU; Activity (fold of control) (Escherichia coli [16]): 0.12; Activity (fold of control) (Escherichia coli [17]): 30; Activity (Escherichia coli [18]): 5090 mAU; Activity (Escherichia coli [19]): Active; MIC (Escherichia coli [20]): 64 µg/mL; Activity (fold of control) (Staphylococcus aureus [21]): > 100 |
